{"data": "Results collected from several papers", "target": "Ephrin type-A receptor 5 (EPHA5, Homo sapiens, UniProt P54756)"}
{"SMILES": "O=C1NC(=O)c2cc(Nc3ccc(F)cc3)c(Nc3ccc(F)cc3)cc21", "assay": "cell-free assay", "conditions": "0.5 µM", "endpoint": "remaining signal", "value": "95.4%"}
{"SMILES": "CC(C)(C)c1nc2c(s1)c1nc(N)ncc1c1ccc(NS(=O)(=O)c3c(F)cccc3F)c(F)c12", "assay": "enzyme activity, inhibitor, radiometric", "conditions": "1 µM", "endpoint": "remaining activity", "value": "109%"}
{"SMILES": "CS(=O)(=O)NCC[C@H](NC(=O)c1cncc2c1cnn2-c1ccc(F)cc1)c1ccnc(S(C)(=O)=O)c1", "assay": "cell-free assay, competition with immobilised ligand", "conditions": "1 µM", "endpoint": "remaining binding", "value": "100%"}
{"SMILES": "CCN(CC)CCNC(=O)c1c(C)[nH]c(/C=C2\\C(=O)Nc3ccc(F)cc32)c1C", "assay": "enzyme activity, inhibitor", "conditions": "10 µM", "endpoint": "inhibition", "value": "58%"}
{"SMILES": "Cn1cc(Cl)c2c(Oc3c(F)cc(Nc4cc(Cl)nc(N)n4)cc3F)ccnc21", "assay": "cell-free assay, competition with immobilised ligand", "conditions": "0.1 µM", "endpoint": "remaining binding", "value": "100%"}
{"SMILES": "O=C(Nc1cnn(-c2csc(C(=O)NC3COC3)c2)c1)Nc1ccccc1Cl", "assay": "enzyme activity, inhibitor", "conditions": "5 µM", "endpoint": "remaining activity", "value": "96.9%"}
{"SMILES": "O=C1Nc2ccc(Cl)cc2C1=Cc1cc(Cl)c(O)c(Cl)c1", "assay": "cell-free assay", "conditions": "0.5 µM", "endpoint": "remaining signal", "value": "99.4%"}
{"SMILES": "O=C(Nc1cnn(-c2csc(C(=O)NC3COC3)c2)c1)Nc1c(F)cccc1Cl", "assay": "enzyme activity, inhibitor", "conditions": "5 µM", "endpoint": "remaining activity", "value": "95%"}
{"SMILES": "CNC(=O)c1cc(Oc2ccc(NC(=O)Nc3ccc(Cl)c(C(F)(F)F)c3)cc2)ccn1", "assay": "enzyme activity, inhibitor", "conditions": "0.3 µM", "endpoint": "inhibition", "value": "32%"}
{"SMILES": "Oc1ccc(-c2nc(-c3ccncc3)c(-c3ccc(F)cc3)[nH]2)cc1", "assay": "cell-free assay", "conditions": "0.5 µM", "endpoint": "remaining signal", "value": "90.7%"}
{"SMILES": "COc1cc(Cl)c(C(=O)N[C@@H](CN[C@H]2CC[C@@H](N)CC2)Cc2ccc(C#N)cc2)cc1-c1ccc(CN[C@H](C)c2ccc(C)cc2)o1", "assay": "enzyme activity, inhibitor", "conditions": "1 µM", "endpoint": "remaining activity", "value": "90%"}
{"SMILES": "C[C@H](NC(=O)c1cnc2n1[C@](C)(Cc1ccc(C#N)cc1)C(=O)N2c1cc(Cl)c(F)c(Cl)c1)C(=O)NC1(c2ccccn2)CC1", "assay": "cell-free assay, competition with immobilised ligand", "conditions": "1 µM", "endpoint": "remaining binding", "value": "100%"}
{"SMILES": "CNC(=O)c1cc2c(Oc3ccc(NC(=O)C4(C(=O)Nc5ccc(F)cc5)CC4)cc3)ccnc2cc1OC", "assay": "enzyme activity, inhibitor, radiometric", "conditions": "1 µM", "endpoint": "inhibition", "value": "96%"}
{"SMILES": "C=CC(=O)Nc1cc(Nc2nccc(Nc3cc(Cl)c(F)cc3C(C)(C)O)n2)c(OC)cc1N1CC[C@@H](N(C)C)C1", "assay": "enzyme activity, inhibitor", "conditions": "1 µM", "endpoint": "inhibition", "value": "17%"}
{"SMILES": "CC/C(=N\\NC(=O)NCc1cccc(O)c1)c1ccc(O)c(C)c1O", "assay": "enzyme activity, inhibitor", "conditions": "0.1 µM", "endpoint": "inhibition", "value": "-3.3%"}
{"SMILES": "COc1cc(-c2cc(-c3ccc(N4CCNCC4)cc3)cnc2C)cc(OC)c1OC", "assay": "enzyme activity, inhibitor", "conditions": "0.1 µM", "endpoint": "inhibition", "value": "5%"}
{"SMILES": "CNCc1ccccc1-c1csc([C@H](C)Nc2nc(C)nc3cc(OC)c(OC)cc23)c1", "assay": "cell-free assay, competition with immobilised ligand", "conditions": "1 µM", "endpoint": "remaining binding", "value": "100%"}
{"SMILES": "Cc1ccc(Nc2nccc(N(C)c3ccc4c(C)n(C)nc4c3)n2)cc1S(N)(=O)=O", "assay": "enzyme activity, inhibitor", "conditions": "10 µM", "endpoint": "inhibition", "value": "70%"}
{"SMILES": "COc1cc2ncnc(Nc3ccc(Oc4ccccc4)c(C)c3C)c2cc1OC", "assay": "enzyme activity, inhibitor", "conditions": "1 µM", "endpoint": "inhibition", "value": "1%"}
{"SMILES": "Cc1cc(-n2nc(Cc3cc(F)cc(C(F)(F)F)c3)nc2C)ccc1C(N)=O", "assay": "cell-free assay, competition with immobilised ligand", "conditions": "1 µM", "endpoint": "remaining binding", "value": "100%"}
{"SMILES": "CC(C)c1ccc(NC(=O)c2cccs2)c(-c2nc3ccccc3[nH]c2=O)c1", "assay": "enzyme activity, inhibitor", "conditions": "1 µM", "endpoint": "activity vs control", "value": "112%"}
{"SMILES": "COc1cc(-c2cn(C3CCc4c(F)cccc4N(CC(F)(F)F)C3=O)nn2)ccc1-n1cnc(C)c1 (stereo not shown)", "assay": "cell-free assay, competition with immobilised ligand", "conditions": "1 µM", "endpoint": "remaining binding", "value": "100%"}
{"SMILES": "Cc1ccc(C(=O)NCc2ccsc2)cc1C#Cc1cn(C(C)C)c2ncnc(N)c12", "assay": "enzyme activity, inhibitor", "conditions": "1 µM", "endpoint": "activity vs control", "value": "1%"}
{"SMILES": "Cc1noc([C@H]2C[C@@H](c3ccc(C(F)(F)F)cc3)CN(C(=O)N3CCS(=O)(=O)C3)C2)n1", "assay": "cell-free assay, competition with immobilised ligand", "conditions": "1 µM", "endpoint": "remaining binding", "value": "100%"}
{"SMILES": "CN1CC(Oc2cnc(C#N)cc2-c2ccn3nc(NC(=O)C4CC4)cc3c2)C1", "assay": "enzyme activity, inhibitor", "conditions": "1 µM", "endpoint": "inhibition", "value": "10%"}
